Data as given in ChEMBL document CHEMBL1130629, “Fused aminotetralins: novel antagonists with high selectivity for the dopamine D3 receptor” (Bioorg Med Chem Lett, 1998).

Assays:
[1] = target: D(3) dopamine receptor (Homo sapiens, UniProt P35462); assay: Binding affinity at Dopamine receptor D3 expressed in CHO cells by [125I]iodosulpiride displacement.; type: cell-based
[2] = Compound was evaluated for the rate of clearance in rat upon intravenous administration.; type: ADME, organism-based; details: in vivo
In short: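 Relative blood clearance measured at steady state. Compound dissolved in 5% (w/v) aqueous glucose with 2% (v/v) DMSO and 10% Encapsin HPB, target concentration 0.2 mg free base/ml. Given to rats as a constant-rate iv infusion over 12 h at a target 1 mg free base/kg/h, n = 3. Serial blood samples taken over the last 2 h to confirm steady state, then terminal exsanguination. Parent compound in blood measured by LC/MS/MS.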

[3] = target: T1, D(2) dopamine receptor (Homo sapiens, UniProt P14416); assay: Binding affinity at Dopamine receptor D2 expressed in CHO cells by [125I]iodosulpiride displacement.; type: cell-based
T1 sequence (P14416 whole entry): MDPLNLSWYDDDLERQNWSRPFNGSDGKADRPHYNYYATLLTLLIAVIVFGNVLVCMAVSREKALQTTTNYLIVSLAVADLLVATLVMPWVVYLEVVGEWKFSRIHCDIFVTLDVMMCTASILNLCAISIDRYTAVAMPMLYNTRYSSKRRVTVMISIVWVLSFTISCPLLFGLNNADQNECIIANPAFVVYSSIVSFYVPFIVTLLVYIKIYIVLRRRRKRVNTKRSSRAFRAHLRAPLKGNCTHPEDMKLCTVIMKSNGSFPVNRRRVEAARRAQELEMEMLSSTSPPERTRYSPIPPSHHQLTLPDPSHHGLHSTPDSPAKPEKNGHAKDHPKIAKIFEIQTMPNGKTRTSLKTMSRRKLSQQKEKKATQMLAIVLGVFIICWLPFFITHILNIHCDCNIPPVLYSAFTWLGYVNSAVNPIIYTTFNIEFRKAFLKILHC

[4] = target: T1, D(2) dopamine receptor; assay: Displacement of [125I]iodosulpiride from Dopamine receptor D2 expressed in CHO cells; type: cell-based

Sequence of D(3) dopamine receptor (P35462 whole entry): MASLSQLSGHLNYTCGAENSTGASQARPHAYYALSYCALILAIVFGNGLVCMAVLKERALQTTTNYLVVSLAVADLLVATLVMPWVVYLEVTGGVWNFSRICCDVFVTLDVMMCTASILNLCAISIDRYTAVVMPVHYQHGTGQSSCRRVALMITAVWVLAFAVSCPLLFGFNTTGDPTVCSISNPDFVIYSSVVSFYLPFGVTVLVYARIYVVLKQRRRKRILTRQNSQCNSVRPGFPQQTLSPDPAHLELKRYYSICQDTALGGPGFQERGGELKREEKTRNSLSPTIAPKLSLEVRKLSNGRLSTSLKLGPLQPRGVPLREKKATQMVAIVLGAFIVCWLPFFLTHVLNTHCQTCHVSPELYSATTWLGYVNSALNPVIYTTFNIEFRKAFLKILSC

SMILES	Ki [1]	clearance [2]	Ki [3]	Ki [4]
O=C(NCCCCN1CC[C@H]2c3cccc(O)c3CC[C@@H]21)c1ccc(-c2ccccc2)cc1	2 nM		63.1 nM	
CS(=O)(=O)Oc1ccc2c(c1)CC[C@H]1[C@H]2CCN1CCCCNC(=O)c1ccc(-c2ccccc2)cc1	50.1 nM		1000 nM	
CCCN(CCCCNC(=O)c1ccc(-c2ccccc2)cc1)C1CCc2c(Cl)cccc2C1 (stereo not drawn)		96 mL/min/kg		
O=C(NCCCCN1CCC[C@H]2c3ccc(O)cc3CC[C@@H]21)c1ccc(-c2ccccc2)cc1	7.94 nM		501 nM	
O=C(NCCCCN1CC[C@@H]2c3ccccc3CC[C@@H]21)c1ccc(-c2ccccc2)cc1	50.1 nM	59 mL/min/kg	501 nM	
CS(=O)(=O)Oc1ccc2c(c1)CC[C@H]1[C@H]2CCCN1CCCCNC(=O)c1ccc(-c2ccccc2)cc1	200 nM		2000 nM	
O=C(NCCCCN1CC[C@H]2c3ccc(O)cc3CC[C@@H]21)c1ccc(-c2ccccc2)cc1	12.6 nM		316 nM	
O=C(NCCCCN1CC[C@H]2c3ccccc3CC[C@@H]21)c1ccc(-c2ccccc2)cc1	15.8 nM		501 nM	
CS(=O)(=O)Oc1cccc2c1CC[C@H]1[C@H]2CCN1CCCCNC(=O)c1ccc(-c2ccccc2)cc1	5.01 nM		316 nM	

More lines, now with the values ahead:

Ki [1]	clearance [2]	Ki [3]	Ki [4]	SMILES
10 nM	61 mL/min/kg	316 nM		CS(=O)(=O)Oc1cccc2c1CC[C@@H]1[C@@H]2CCCN1CCCCNC(=O)c1ccc(-c2ccccc2)cc1 [listing 1 of 2 here]
251 nM		398 nM		CS(=O)(=O)Oc1cccc2c1CC[C@H]1[C@@H]2CCCN1CCCCNC(=O)c1ccc(-c2ccccc2)cc1
6.31 nM		251 nM		CS(=O)(=O)Oc1cccc2c1CC[C@H]1[C@H]2CCCN1CCCCNC(=O)c1ccc(-c2ccccc2)cc1
1260 nM		1260 nM		CS(=O)(=O)Oc1cccc2c1CC[C@@H]1[C@@H]2CCCN1CCCCNC(=O)c1ccc(-c2ccccc2)cc1 [listing 2 of 2 here]
15.8 nM	46 mL/min/kg	501 nM		O=C(NCCCCN1CCC[C@@H]2c3ccccc3CC[C@H]21)c1ccc(-c2ccccc2)cc1
15.8 nM		631 nM		COc1cccc2c1CC[C@H]1[C@H]2CCN1CCCCNC(=O)c1ccc(-c2ccccc2)cc1
794 nM		794 nM		COc1cccc2c1CC[C@@H]1[C@@H]2CCCN1CCCCNC(=O)c1ccc(-c2ccccc2)cc1
251 nM			794 nM	O=C(NCCCCN1CCC[C@@H]2c3ccccc3CC[C@@H]21)c1ccc(-c2ccccc2)cc1
7.94 nM		501 nM		COc1cccc2c1CC[C@H]1[C@H]2CCCN1CCCCNC(=O)c1ccc(-c2ccccc2)cc1 (single isomer, unassigned)
